# Experimental data from ChEMBL document CHEMBL4270544, “Design, synthesis and biological evaluation of a novel tubulin inhibitor 7a3 targeting the colchicine binding site” (Eur J Med Chem, 2018).
# Active and inactive are the calls of the source. The rule behind the calls is not given here.
# Legend:
# [1] = tested on: MDA-MB-231; assay: Antiproliferative activity against human MDA-MB-231 cells after 72 hrs by CCK8 assay; format: functional, cell-based; settings: MDA-MB-231, 72 h
# Outline: (§1)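 CCK-8 proliferation assay with CA-4 as positive control. IC50 is the concentration giving 50% inhibition of proliferation. Mean ± SEM from three independent experiments.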
# [2] = tested on: HeLa; assay: Antiproliferative activity against human HeLa cells after 72 hrs by CCK8 assay; format: functional, cell-based; outline: as §1
# [3] = tested on: SK-OV-3; assay: Cell cycle arrest in human SKOV3 cells assessed as accumulation at G2/M phase at 40 nM after 24 hrs by propidium iodide staining based flow cytometry (reference value: 24.99%); format: functional
# Outline: (§2)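 SK-OV-3 cells exposed to 40, 80 or 160 nM for 24 h, with untreated cells as control. Stained with PI and analysed by flow cytometry for phase distribution. Mean ± SEM of three independent experiments; t-test against control.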
# [4] = tested on: SK-OV-3; assay: Cell cycle arrest in human SKOV3 cells assessed as accumulation at G0/G1 phase at 80 nM after 24 hrs by propidium iodide staining based flow cytometry (reference value: 67.79%); format: functional; outline: as §2
# [5] = tested on: SK-OV-3; assay: Cell cycle arrest in human SKOV3 cells assessed as accumulation at G2/M phase at 80 nM after 24 hrs by propidium iodide staining based flow cytometry (reference value: 24.99%); format: functional; outline: as §2
# [6] = tested on: SK-OV-3; assay: Cell cycle arrest in human SKOV3 cells assessed as accumulation at S phase at 160 nM after 24 hrs by propidium iodide staining based flow cytometry (reference value: 18.09%); format: functional; outline: as §2
# [7] = tested on: SK-OV-3; assay: Induction of apoptosis in human SKOV3 cells assessed as live cells at 40 nM after 48 hrs by Annexin-V-FITC/propidium iodide staining based flow cytometry (reference value: 94.43%); format: functional
# [8] = tested on: SK-OV-3; assay: Induction of apoptosis in human SKOV3 cells assessed as necrotic cells at 40 nM after 48 hrs by Annexin-V-FITC/propidium iodide staining based flow cytometry (reference value: 0.67%); format: functional
# [9] = tested on: SK-OV-3; assay: Induction of apoptosis in human SKOV3 cells assessed as early apoptotic cells at 80 nM after 48 hrs by Annexin-V-FITC/propidium iodide staining based flow cytometry (reference value: 0.97%); format: functional
# [10] = tested on: SK-OV-3; assay: Induction of apoptosis in human SKOV3 cells assessed as necrotic cells at 80 nM after 48 hrs by Annexin-V-FITC/propidium iodide staining based flow cytometry (reference value: 0.67%); format: functional
# [11] = tested on: SK-OV-3; assay: Induction of apoptosis in human SKOV3 cells assessed as live cells at 160 nM after 48 hrs by Annexin-V-FITC/propidium iodide staining based flow cytometry (reference value: 94.43%); format: functional
# [12] = tested on: SK-OV-3; assay: Induction of apoptosis in human SKOV3 cells assessed as necrotic cells at 160 nM after 48 hrs by Annexin-V-FITC/propidium iodide staining based flow cytometry (reference value: 0.67%); format: functional
# [13] = tested on: SK-OV-3; assay: Antimigratory activity against human SKOV3 cells assessed as wound closure at 160 nM after 24 hrs by microscopy based scratch wound assay (reference value: 79.5 +/- 2.8%); format: functional
# [14] = tested on: SK-OV-3; assay: Antimigratory activity against human SKOV3 cells assessed as number of migrated cells at 100 nM after 24 hrs by crystal violet staining based transwell migration assay (reference value: 49.3 to 50.7); format: functional
# [15] = organism: Bos taurus; assay: Inhibition of bovine MAP-rich tubulin polymerization measured every 1 min for 30 mins
# Outline: (§3)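 Purified tubulin polymerization followed at 37 °C by absorbance at 340 nm, read every 1 min for 30 min. Test concentrations 2.5, 10 and 40 µM. CA-4 at 10 µM served as positive control and DMSO (1%, v/v) as vehicle. Polymerization is expressed relative to the vehicle group.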
# [16] = organism: Bos taurus; assay: Inhibition of bovine MAP-rich tubulin polymerization at 10 uM measured every 1 min for 30 mins relative to control; outline: as §3
# [17] = organism: Bos taurus; assay: Inhibition of bovine MAP-rich tubulin polymerization at 40 uM measured every 1 min for 30 mins relative to control; outline: as §3
# [18] = tested on: SK-OV-3; assay: Inhibition of tubulin assembly in human SKOV3 cells assessed as abnormal mitotic spindle formation at 10 to 1000 nM after 24 hrs by DAPI staining based immunofluorescence microscopic method; format: functional, cell-based
# Outline: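 SK-OV-3 cells exposed to DMSO or 10, 100 or 1000 nM for 24 h. Fixed in methanol, stained with FITC anti-β-tubulin antibody, counterstained with DAPI, and imaged by confocal microscopy.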
# [19] = tested on: Mus musculus; assay: Area under the first moment curve (0 to 24 hrs) in C57 mouse at 50 mg/kg, ip administered as single dose by LC-MS/MS analysis; format: ADME, organism-based; settings: in vivo
# Outline: (§4)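 Male C57 mice, one intraperitoneal dose. Blood drawn from submaxillary vein at 0, 5, 15, 30 min and 1, 2, 4, 8, 12, 24 h. Plasma measured by LC/MS/MS in MRM mode with CA-4 as internal standard. Calibration by weighted linear regression over 0.01–500 ng/mL. Parameters obtained by non-compartmental analysis.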
# [20] = Elimination rate constant in C57 mouse at 50 mg/kg, ip administered as single dose by LC-MS/MS analysis; format: ADME, organism-based; settings: in vivo; outline: as §4
# [21] = AUC (0 to infinity) in C57 mouse at 50 mg/kg, ip administered as single dose by LC-MS/MS analysis; format: ADME, organism-based; set-up: dose 50 mg/kg, time infinity, route intraperitoneal; settings: in vivo; outline: as §4
# [22] = Mean residence time in C57 mouse at 50 mg/kg, ip administered as single dose by LC-MS/MS analysis; format: ADME, organism-based; settings: in vivo; outline: as §4
# [23] = tested on: Mus musculus; assay: Toxicity in Balb/c mouse xenografted with human SKOV3 cells assessed as body weight loss at 50 mg/kg, ip administered every two days for three times measured during compound dosing; format: organism-based; settings: in vivo
# Outline: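 Six-week-old Balb/c nude mice given subcutaneous SK-OV-3 cells in the back. Randomised into three groups at about 200 mm3 tumour size. Dosed 50 mg/kg intraperitoneally in 5% DMSO/olive oil every two days, three times; vehicle group as control. Tumour volume and body weight tracked; six animals per group, mean ± SEM, t-test.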
# [24] = tested on: Mus musculus; assay: Toxicity in Balb/c mouse xenografted with human SKOV3 cells assessed as pathological changes in heart at 50 mg/kg, ip administered every two days for three times by hematoxylin and eosin staining based assay; format: organism-based; settings: in vivo
# Outline: (§5)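 In SK-OV-3 xenografted Balb/c nude mice dosed 50 mg/kg intraperitoneally in 5% DMSO/olive oil every two days, three times, organs were collected and examined after H&E staining.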
# [25] = tested on: Mus musculus; assay: Toxicity in Balb/c mouse xenografted with human SKOV3 cells assessed as pathological changes in liver at 50 mg/kg, ip administered every two days for three times by hematoxylin and eosin staining based assay; format: organism-based; settings: in vivo; outline: as §5
# [26] = tested on: Mus musculus; assay: Toxicity in Balb/c mouse xenografted with human SKOV3 cells assessed as pathological changes in spleen at 50 mg/kg, ip administered every two days for three times by hematoxylin and eosin staining based assay; format: organism-based; settings: in vivo
# Outline: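 Six-week-old Balb/c nude mice received subcutaneous SK-OV-3 cells in the back. At ~200 mm3 tumour size they were randomized to vehicle or drug groups, six per group. Drug was given in 5% (v/v) DMSO/olive oil, intraperitoneally, every two days for three doses. Heart, liver, spleen, lung and kidney were collected and examined by H&E staining.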
# [27] = tested on: Mus musculus; assay: Toxicity in Balb/c mouse xenografted with human SKOV3 cells assessed as pathological changes in lung at 50 mg/kg, ip administered every two days for three times by hematoxylin and eosin staining based assay; format: organism-based; settings: in vivo; outline: as §5
# [28] = tested on: Mus musculus; assay: Toxicity in Balb/c mouse xenografted with human SKOV3 cells assessed as pathological changes in kidney at 50 mg/kg, ip administered every two days for three times by hematoxylin and eosin staining based assay; format: organism-based; settings: in vivo; outline: as §5
compound,measurement,setting,value
CCOc1ccc(-c2cn(C)nc2-c2cc(OC)c(OC)c(OC)c2)cc1,IC50,[1],31 nM
same,IC50,[2],32.8 nM
same,Activity,[3],24.6%
same,Activity,[4],41.2%
same,Activity,[5],34.65%
same,Activity,[6],26.16%
same,Activity,[7],91.03%
same,Activity,[8],0.97%
same,Activity,[9],5.05%
same,Activity,[10],2.72%
same,Activity,[11],41.9%
same,Activity,[12],1.28%
same,Activity,[13],32.1%
same,Activity,[14],18.3
same,inhibition,[15],Dose-dependent effect
same,inhibition,[16],60.4%
same,inhibition,[17],85.3%
same,inhibition,[18],Active
same,AUMC,[19],1498 hr.hr.ng/ml
same,k el,[20],0.000117 s⁻¹
same,AUC(0-inf),[21],1170 ng·h/mL
same,MRT,[22],1.51 h
same,Activity,[23],Non-Toxic
same,Activity,[24],Non-Toxic
same,Activity,[25],Non-Toxic
same,Activity,[26],Non-Toxic
same,Activity,[27],Non-Toxic
same,Activity,[28],Non-Toxic
